Series [1] relates to Rattus norvegicus. The series can be described thus: Antidiabetic activity in po dosed N-STZ 1.5 rat assessed as reduction in GHB level for 4 weeks. Particulars: dose 1-3 mg/kg. The format is functional, organism-based. The method in brief: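 Male N-STZ-1.5 rats kept under time-restricted feeding, treated for 4 weeks; GHb measured before and after treatment and expressed also as percentage change.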

Series [2] deals with Rattus norvegicus. Nature of the series: Antidiabetic activity in po dosed N-STZ 1.5 rat assessed as reduction in glucose level pre-treated for 60 mins followed by 1.5 g/kg glucose treatment and measured up to 120 mins by OGTT. The format is functional, organism-based. Particulars: dose 1-3 mg/kg, time min <=180. An outline of the steps:
(§1)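 Male N-STZ1.5 rats, 25–30 weeks old, fasted overnight, dosed orally with compound or 0.5% methylcellulose vehicle; 60 min later oral glucose load 1.5 g/kg. Tail-vein blood taken pre-dose, at 0, 10, 30, 60 and 120 min; plasma glucose by autoanalyzer, insulin by radioimmunoassay. AUC computed; mean ± SD, n = 6; one-tailed Williams' test.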

Series [3] concerns Rattus norvegicus. Nature of the series: Antidiabetic activity in N-STZ 1.5 rat assessed as reduction in glucose level at 1 mg/kg, po pre-treated for 60 mins followed by 1.5 g/kg glucose treatment and measured up to 120 mins by OGTT. The series is classed as functional, organism-based. Particulars: time min <=180. The method in brief:
as §1

Series [4] is described as follows: AUC in rat at 1 mg/kg, po by LC/MS/MS analysis. The series is classed as ADME, organism-based. Details: dose 1 mg/kg. Particulars: in vivo. The method in brief: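 Cassette dosing, given by mouth at 1 mg/kg in 0.5% methylcellulose aqueous solution, with intravenous arm at 0.1 mg/kg, to non-fasted animals. Blood collected after dosing, plasma deproteinized and centrifuged, compound measured by LC/MS/MS.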

For series [5], the target named is T1, Glucose-dependent insulinotropic receptor (Rattus norvegicus, UniProt Q7TQN8).
T1 sequence (Q7TQN8 whole entry): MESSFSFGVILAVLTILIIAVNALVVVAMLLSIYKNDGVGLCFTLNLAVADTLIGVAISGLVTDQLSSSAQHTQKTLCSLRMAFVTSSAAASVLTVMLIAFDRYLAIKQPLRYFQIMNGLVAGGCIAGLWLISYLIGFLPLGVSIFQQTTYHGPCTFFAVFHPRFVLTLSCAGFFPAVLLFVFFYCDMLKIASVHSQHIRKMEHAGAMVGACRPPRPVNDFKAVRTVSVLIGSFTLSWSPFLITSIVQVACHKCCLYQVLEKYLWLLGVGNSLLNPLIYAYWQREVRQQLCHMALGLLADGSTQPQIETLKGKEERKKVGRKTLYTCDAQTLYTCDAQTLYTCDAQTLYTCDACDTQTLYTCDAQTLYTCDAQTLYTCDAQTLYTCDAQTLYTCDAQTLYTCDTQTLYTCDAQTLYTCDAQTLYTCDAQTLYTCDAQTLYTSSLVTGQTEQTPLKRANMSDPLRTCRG
The series can be described thus: Agonist activity at rat GPR119 expressed in CHO cells co-expressing cyclic AMP response element incubated for 2 hrs by steady-glo luciferase assay. The format is cell-based. The method in brief:
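Rat GPR119-expressing cells, cAMP-induced luciferase read with Steady-Glo after 2 h compound exposure in MEM α/HEPES/BSA buffer. Activity scaled between vehicle and a 10 µM reference agonist; EC50 mean of n = 2.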

Series [6] deals with T2, glucose-dependent insulinotropic receptor (Mesocricetus auratus, UniProt A0A1U8CD06).
T2 sequence (A0A1U8CD06 whole entry): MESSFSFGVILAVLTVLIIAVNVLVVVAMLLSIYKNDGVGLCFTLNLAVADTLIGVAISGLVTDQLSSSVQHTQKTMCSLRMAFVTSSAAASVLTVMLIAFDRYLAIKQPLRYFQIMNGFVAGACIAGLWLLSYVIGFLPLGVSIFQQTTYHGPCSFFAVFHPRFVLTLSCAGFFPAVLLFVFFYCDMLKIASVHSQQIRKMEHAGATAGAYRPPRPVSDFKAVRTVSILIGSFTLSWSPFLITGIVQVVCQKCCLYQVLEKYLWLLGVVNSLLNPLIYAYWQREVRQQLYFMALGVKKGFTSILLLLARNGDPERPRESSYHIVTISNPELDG
The series can be described thus: Agonist activity at GPR119 in glucose-induced golden hamster HIT-T15 cells assessed as increase in insulin secretion after 2 hrs by A1phaLISA. The series is classed as cell-based. An outline of the steps: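 HIT-T15 hamster β-cells seeded 5×10^4 cells/well, next day pre-incubated 2 h in KRBH buffer (0.2% BSA). Then exposed to compounds in KRBH with 0.2% fatty acid free BSA and 10 mmol/L glucose for 2 h at 37 °C; secreted insulin in supernatant quantified by AlphaLISA. EC50 reported from n = 2.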

Series [7] can be described thus: Partition coefficient, logD between 1-octanol and pH 7.4 aqueous buffer by chromatographic analysis. The series is classed as physicochemical. Particulars: 1-octanol/pH 7.4 aqueous buffer. An outline of the steps:
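LogD at pH 7.4, octanol/aqueous buffer partition, estimated by a chromatographic method adapted from a published procedure.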

The target in the next series is hERG (KCNH2) (Homo sapiens, UniProt Q12809). Nature of the series: Inhibition of human ERG expressed in CHO cells at 10 uM incubated for 5 mins by patch-clamp assay relative to control. The series is classed as cell-based. To be noted: CHO cells expressing human ERG. An outline of the steps: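 hERG-expressing CHO cells grown at 32 °C, recorded by population patch clamp after amphotericin B perforation; PBS with Ca/Mg outside, KCl/EGTA/HEPES pH 7.3 inside. Holding −80 mV, step to 40 mV 2 s, then −50 mV 2 s; peak tail current before and after 5 min compound exposure. Percent inhibition = 100 − post/pre × 100; mean ± SD, n = 4.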

Series [8] can be described thus: Total clearance in rat at 0.1 mg/kg, iv by LC/MS/MS analysis. The series is classed as ADME, organism-based. To be noted: in vivo. An outline of the steps:
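Cassette intravenous dosing at 0.1 mg/kg to non-fasted animals. Plasma taken from blood samples, deproteinized and centrifuged, and compound levels in supernatant quantified by LC/MS/MS.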

The nature of series [9]: Intrinsic clearance in rat liver microsomes at 1 uM measured after 15 to 30 mins in presence of NADPH generating system by LC/MS/MS analysis. The series is classed as ADME, Microsome. Particulars: time 15-30 min, read-out: CLH. The method in brief: (§2)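 Human or rat liver microsomes at 0.2 mg/mL protein in 50 mM potassium phosphate pH 7.4 with 1 µM compound; reaction started with NADPH-generating system (5 mM MgCl2, 5 mM glucose-6-phosphate, 0.5 mM β-NADP+, 1.5 units/mL G6PDH). Stopped with acetonitrile at 15 and 30 min, parent by LC/MS/MS; rate from concentration–time slope, expressed as µL/min/mg.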
For orientation: Liver microsomes are a subcellular fraction often used to study metabolism.

Series [10] in a line: Intrinsic clearance in human liver microsomes at 1 uM measured after 15 to 30 mins in presence of NADPH generating system by LC/MS/MS analysis. The series is classed as ADME, Microsome. Particulars: time 15-30 min, read-out: CLH. The method in brief:
as §2

These results are taken from ChEMBL document CHEMBL4715912, “Discovery of a novel series of indolinylpyrimidine-based GPR119 agonists: Elimination of ether-a-go-go-related gene liability using a hydrogen bond acceptor-focused approach” (Bioorg Med Chem, 2021).

SMILES strings stand for the structures. The source made the active and inactive calls. The rule behind the calls is not given here.

Chain of hERG (KCNH2) (Q12809 whole entry): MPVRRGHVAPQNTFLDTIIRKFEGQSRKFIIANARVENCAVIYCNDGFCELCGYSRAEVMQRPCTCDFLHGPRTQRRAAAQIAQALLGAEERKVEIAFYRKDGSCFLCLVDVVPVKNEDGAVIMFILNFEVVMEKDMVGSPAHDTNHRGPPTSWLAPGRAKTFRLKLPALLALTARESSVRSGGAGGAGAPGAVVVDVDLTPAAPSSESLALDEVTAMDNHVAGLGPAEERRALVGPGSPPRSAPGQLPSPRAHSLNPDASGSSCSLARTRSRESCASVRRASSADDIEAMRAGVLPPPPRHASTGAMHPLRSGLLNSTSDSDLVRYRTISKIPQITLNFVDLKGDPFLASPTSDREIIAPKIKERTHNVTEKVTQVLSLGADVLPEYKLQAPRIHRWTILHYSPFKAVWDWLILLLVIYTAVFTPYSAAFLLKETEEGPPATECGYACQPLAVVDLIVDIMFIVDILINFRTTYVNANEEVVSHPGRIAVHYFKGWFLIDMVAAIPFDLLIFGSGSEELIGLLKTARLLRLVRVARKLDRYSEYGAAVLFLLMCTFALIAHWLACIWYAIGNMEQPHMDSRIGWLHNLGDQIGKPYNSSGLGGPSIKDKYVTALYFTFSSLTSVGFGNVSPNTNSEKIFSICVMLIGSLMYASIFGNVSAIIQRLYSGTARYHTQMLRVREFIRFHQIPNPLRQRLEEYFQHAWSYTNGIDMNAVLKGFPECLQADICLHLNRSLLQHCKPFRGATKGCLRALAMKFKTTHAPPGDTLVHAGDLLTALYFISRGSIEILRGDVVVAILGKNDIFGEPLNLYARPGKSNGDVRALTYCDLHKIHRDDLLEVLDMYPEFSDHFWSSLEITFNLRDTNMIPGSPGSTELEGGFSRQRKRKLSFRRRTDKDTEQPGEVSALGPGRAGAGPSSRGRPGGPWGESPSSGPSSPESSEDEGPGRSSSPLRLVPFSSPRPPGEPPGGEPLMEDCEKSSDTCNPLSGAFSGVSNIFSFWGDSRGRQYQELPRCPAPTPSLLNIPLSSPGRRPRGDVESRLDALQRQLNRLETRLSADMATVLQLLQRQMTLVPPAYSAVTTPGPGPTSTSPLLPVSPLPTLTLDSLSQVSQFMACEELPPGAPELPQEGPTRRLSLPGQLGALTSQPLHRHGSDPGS

One may read the AUC as concentration integrated over time. A lower AUC goes with low exposure. As usually defined, the EC50 is the concentration needed to bring the measured effect to its halfway point. The logD is lipophilicity at a set pH, counting ionised and neutral species. A lower logD goes with a more hydrophilic compound. As usually defined, the inhibition is the share of the control response that was lost under treatment. A low value points to little suppression. What is called clearance is the rate of elimination divided by the concentration. A low value points to a low capacity for elimination. As to `CC(C)c1noc(N2CCC(Oc3cc(N4CCc5cc(N6CCC[C@H](O)C6=O)ccc54)ncn3)CC2)n1`, the Activity result with Rattus norvegicus [1] and in the series with Rattus norvegicus [2] was “Dose-dependent effect” in each case. For the same compound, the outcome in the series with Rattus norvegicus [3] was Active. The same compound displayed an AUC in series [4] of 1670 ng·h/mL. Further, the EC50 in [5] was determined as 0.12 µM; in series [6] it was 0.025 µM. The same compound had a logD in series [7] of 3.3. At hERG (KCNH2), this compound returned an inhibition at 5 min, 10 µM of 31%. For the same compound, in series [8], the clearance was 2.47 mL/min/kg. The microsomal CLint at 1 µM in series [9] is 1 µL/min/mg; in series [10], 9 µL/min/mg.
